Assay results: publication PMC3166240 (Cancer research, 2010)
Blank lines part the entries; values can stand above or below the molecule they belong to.

Key:
[1] = test system: Raji cells (human B-cell lymphoma) xenograft tumors; assay: animal biodistribution study for 7 in Raji xenograft mice; assay type: in vivo, BALB/c nu/nu mice; conditions: i.v.
Procedure, shortened: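 Eleven female BALB/c nu/nu mice, 5–6 weeks old, were xenografted s.c. in the abdomen with 5 × 10⁶ Raji cells. Tumors were measured after three weeks. The ¹²⁵I-labeled test compound (4–6 μCi; 5 μg, 6 nmol) in normal saline was given i.v. via the tail vein. Mice were killed at 4, 24 and 48 h. Tissues were weighed and γ-counted (%ID/g). Mice were grouped afterwards by slow or fast blood clearance.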

[2] = molecular target: T1, α4β1 integrin (Homo sapiens, UniProt P05556+P13612); assay: cell adhesion competitive inhibition assay; assay type: cell-based
Procedure, shortened: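 Wells were coated with neutravidin, then loaded with biotinylated CS-1 to immobilize the ligand, and blocked with BSA. Molt-4 cells (human T-cell leukemia, α4β1-bearing) were incubated in the wells with test compound. Wells were washed, formalin-fixed and crystal violet-stained, and absorbance was read at 570 nm. Percent inhibition came from concentration-dependent curves.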

[3] = molecular target: T1, α4β1 integrin; assay: in vitro binding studies of radioiodinated 8; conditions: 125I-labelled

T1 sequence (P13612 34-1032): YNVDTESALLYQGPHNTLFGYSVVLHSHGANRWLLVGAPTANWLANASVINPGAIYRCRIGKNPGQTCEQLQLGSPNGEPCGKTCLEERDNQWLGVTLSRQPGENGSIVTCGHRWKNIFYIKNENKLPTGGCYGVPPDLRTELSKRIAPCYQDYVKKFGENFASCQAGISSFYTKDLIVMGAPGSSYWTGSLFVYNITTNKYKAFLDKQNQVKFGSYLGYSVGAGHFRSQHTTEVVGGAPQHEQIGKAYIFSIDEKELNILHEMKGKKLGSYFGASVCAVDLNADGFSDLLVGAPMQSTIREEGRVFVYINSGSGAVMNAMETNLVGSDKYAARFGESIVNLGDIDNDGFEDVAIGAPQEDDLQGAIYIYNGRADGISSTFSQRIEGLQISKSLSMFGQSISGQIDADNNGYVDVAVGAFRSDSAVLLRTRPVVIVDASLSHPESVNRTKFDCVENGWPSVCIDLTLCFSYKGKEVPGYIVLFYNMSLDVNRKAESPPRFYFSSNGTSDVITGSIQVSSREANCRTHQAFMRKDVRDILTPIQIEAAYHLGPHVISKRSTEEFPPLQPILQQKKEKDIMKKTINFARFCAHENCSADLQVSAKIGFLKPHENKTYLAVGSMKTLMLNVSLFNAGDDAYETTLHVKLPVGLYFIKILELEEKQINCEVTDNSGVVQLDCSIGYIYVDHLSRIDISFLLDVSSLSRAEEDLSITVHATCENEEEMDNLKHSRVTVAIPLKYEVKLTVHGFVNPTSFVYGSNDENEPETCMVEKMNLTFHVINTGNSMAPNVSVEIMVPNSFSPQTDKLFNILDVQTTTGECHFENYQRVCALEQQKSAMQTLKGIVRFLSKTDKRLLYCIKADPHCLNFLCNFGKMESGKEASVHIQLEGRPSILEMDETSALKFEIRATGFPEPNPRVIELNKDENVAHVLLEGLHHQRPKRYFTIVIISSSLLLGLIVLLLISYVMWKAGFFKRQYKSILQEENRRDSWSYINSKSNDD
T1 sequence (P05556 21-798): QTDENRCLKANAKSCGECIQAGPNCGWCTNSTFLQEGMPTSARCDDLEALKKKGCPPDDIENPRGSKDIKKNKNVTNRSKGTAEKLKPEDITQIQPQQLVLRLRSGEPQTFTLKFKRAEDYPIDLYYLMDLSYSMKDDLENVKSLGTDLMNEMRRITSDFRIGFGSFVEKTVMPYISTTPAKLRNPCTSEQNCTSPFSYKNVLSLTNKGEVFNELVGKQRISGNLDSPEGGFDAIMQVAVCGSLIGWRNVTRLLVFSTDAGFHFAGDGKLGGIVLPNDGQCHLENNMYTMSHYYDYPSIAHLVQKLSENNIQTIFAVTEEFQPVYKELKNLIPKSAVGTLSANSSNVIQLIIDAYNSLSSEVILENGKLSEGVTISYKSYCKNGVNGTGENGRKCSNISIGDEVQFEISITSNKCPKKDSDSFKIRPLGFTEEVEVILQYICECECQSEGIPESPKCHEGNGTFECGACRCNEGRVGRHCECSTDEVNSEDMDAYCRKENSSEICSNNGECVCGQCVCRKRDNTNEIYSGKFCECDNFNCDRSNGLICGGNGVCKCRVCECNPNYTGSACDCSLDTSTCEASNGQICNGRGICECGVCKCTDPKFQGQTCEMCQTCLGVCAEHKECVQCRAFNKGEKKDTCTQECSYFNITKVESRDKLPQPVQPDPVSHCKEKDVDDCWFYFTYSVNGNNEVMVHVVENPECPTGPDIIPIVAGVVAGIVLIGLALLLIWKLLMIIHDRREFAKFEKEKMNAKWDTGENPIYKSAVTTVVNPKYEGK

Molecule: NC(=O)C1(NC(=O)[C@H](CCC(=O)O)NC(=O)[C@H](CCCCNC(=O)/C=C/c2cccnc2)NC(=O)c2ccc(Nc3nc4cc([125I])ccc4[nH]3)cc2)CCCCC1 [compound 7, [^125I]-(S)-6-(1-Carbamoylcyclohexylamino)-5-[(S)-2-{4-(5-iodo-1H-benzo[d]imidazol-2-ylamino)-benzamido]-6-[(E)-3-(pyridin-3-yl)acrylamido}hexanamido]-6-oxo-hexanoic Acid]
major dose accumulated in liver, spleen and marrow ([1]; fast blood clearance mice (3 at 24 h, 2 at 48 h)): 25 % ID/g
tumor uptake ([1]; fast blood clearance mice): less than 1.5 % ID/g
still circulating in the blood ([1]; slow blood clearance mice (2 at 24 h, 1 at 48 h)): approximately 15%
liver, spleen and marrow uptakes ([1]; slow blood clearance mice, 48 h): less than 8 % ID/g
tumor uptake ([1]; slow blood clearance mice): greater than 6 % ID/g
reduced in vitro affinity for α4β1 integrin compared to the bromo analogue 5 ([2]; compared with 5): nearly ten-fold

Molecule: (S)-6-(1-Carbamoylcyclohexylamino)-5-[(S)-2-{4-(5-iodo-1H-benzo[d]imidazol-2-ylamino)benz-amido]-6-[(E)-3-(pyridin-3-yl)acrylamido}hexanamido]-6-oxohexanoic Acid [compound 6]
fold less potent than the fluoro (3), chloro (4), and bromo (5) analogues ([2]; compared with 3, 4, 5): approximately 10 fold
fold more potent than the unsubstituted (15a) and methyl analogues (15b) ([2]; compared with 15a, 15b): 100 fold

Molecule: NC(=O)[C@H](Cc1ccc(O)c([125I])c1)C(=O)NC(=O)C1(NC(=O)[C@H](CCC(=O)O)NC(=O)[C@H](CCCCNC(=O)/C=C/c2cccnc2)NC(=O)c2ccc(Nc3nc4cc(Br)ccc4[nH]3)cc2)CCCCC1 [compound 8, [^125I]-(S)-6-[1-{(S)-3-Amino-2-(4-hydroxy-3-iodobenzyl)-3-oxopropanoyl-carbamoyl}cyclohexylamino]-5-[(S)-2-{4-(5-bromo-1H-benzo[d]imidazol-2-ylamino)benzamido]-6-[(E)-3-(pyridin-3-yl)-acrylamido}hexanamido]-6-oxohexanoic Acid]
in vitro binding [3]: < 4%

fold less potent than previous leads ([2]; compared with previous leads): 2 fold
Molecule: NC(=O)C1(NC(=O)[C@H](CCCC(=O)O)NC(=O)[C@H](CCCCNC(=O)/C=C/c2cccnc2)NC(=O)c2ccc(Nc3nc4cc(Br)ccc4[nH]3)cc2)CCCCC1 [compound 5, (S)-5-[(S)-2-{4-(5-Bromo-1H-benzo[d]imidazol-2-ylamino}benzamido]-6-[(E)-3-(pyridin-3-yl)-acrylamido}hexanamido]-6-(1-carbamoylcyclohexylamino)-6-oxo-hexanoic Acid]
